Results reported in ChEMBL document CHEMBL4819122, “Novel 4-(piperazin-1-yl)quinolin-2(1H)-one bearing thiazoles with antiproliferative activity through VEGFR-2-TK inhibition” (Bioorg Med Chem, 2021).
The source made the active and inactive calls. The rule behind the calls is not given here.

Experiments:
OVCAR-5 = assay: Cytotoxicity against human OVCAR-5 assessed as growth inhibition at 10 uM by NCI protocol relative to control; type: functional, cell-based
How it was run: (§1)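 Run by NCI as a single-dose screen at 10 μM across the sixty-cell-line panel, which covers nine human tumour tissue types. The read-out is percent growth inhibition of treated cells relative to untreated cells.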

EKVX = assay: Cytotoxicity against human EKVX assessed as growth inhibition at 10 uM by NCI protocol relative to control; type: functional; details: read-out: GI; how it was run: as §1
T47D [1] = assay: Cytotoxicity against human T-47D assessed as growth inhibition at 10 uM by NCI protocol relative to control; type: functional; details: read-out: GI
How it was run: (§2)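 Run by the NCI under its standard protocol: one dose of 10 μM against a sixty-line panel from nine human tumour tissues. Result given as percent growth inhibition of treated cells relative to untreated cells.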

UO-31 = assay: Cytotoxicity against human UO31 assessed as growth inhibition at 10 uM by NCI protocol relative to control; type: functional; details: read-out: GI; how it was run: as §2
PC-3 = assay: Cytotoxicity against human PC3 assessed as growth inhibition at 10 uM by NCI protocol relative to control; type: functional; details: read-out: GI; how it was run: as §1
NCI-H23 = assay: Cytotoxicity against human NCI-H23 assessed as growth inhibition at 10 uM by NCI protocol relative to control; type: functional; details: read-out: GI; how it was run: as §1
SR = assay: Cytotoxicity against human SR assessed as growth inhibition at 10 uM by NCI protocol relative to control; type: functional; details: read-out: GI; how it was run: as §2
CCRF-CEM = assay: Cytotoxicity against human CCRF-CEM assessed as growth inhibition at 10 uM by NCI protocol relative to control; type: functional; details: read-out: GI; how it was run: as §1
HOP-62 = assay: Cytotoxicity against human HOP-62 assessed as growth inhibition at 10 uM by NCI protocol relative to control; type: functional; details: read-out: GI; how it was run: as §1
A498 = assay: Cytotoxicity against human A498 assessed as growth inhibition at 10 uM by NCI protocol relative to control; type: functional; details: read-out: GI; how it was run: as §1
NCI-H522 = assay: Cytotoxicity against human NCI-H522 assessed as growth inhibition at 10 uM by NCI protocol relative to control; type: functional; details: read-out: GI; how it was run: as §1
M14 = assay: Cytotoxicity against human M14 assessed as growth inhibition at 10 uM by NCI protocol relative to control; type: functional; details: read-out: GI; how it was run: as §1
SF-295 = assay: Cytotoxicity against human SF-295 assessed as growth inhibition at 10 uM by NCI protocol relative to control; type: functional; details: read-out: GI; how it was run: as §1
LOX IMVI = assay: Cytotoxicity against human LOX IMVI assessed as growth inhibition at 10 uM by NCI protocol relative to control; type: functional; details: read-out: GI; how it was run: as §1
HCT-15 = assay: Cytotoxicity against human HCT-15 assessed as growth inhibition at 10 uM by NCI protocol relative to control; type: functional; details: read-out: GI; how it was run: as §1
HCT-116 = assay: Cytotoxicity against human HCT-116 assessed as growth inhibition at 10 uM by NCI protocol relative to control; type: functional; details: read-out: GI; how it was run: as §1
BT-549 = assay: Cytotoxicity against human BT-549 assessed as growth inhibition at 10 uM by NCI protocol relative to control; type: functional; details: read-out: GI; how it was run: as §1
UACC-62 = assay: Cytotoxicity against human UACC-62 assessed as growth inhibition at 10 uM by NCI protocol relative to control; type: functional; details: read-out: GI; how it was run: as §2
SNB-19 = assay: Cytotoxicity against human SNB-19 assessed as growth inhibition at 10 uM by NCI protocol relative to control; type: functional; details: read-out: GI; how it was run: as §2
SN12C = assay: Cytotoxicity against human SN12C assessed as growth inhibition at 10 uM by NCI protocol relative to control; type: functional; details: read-out: GI; how it was run: as §2
K562 = assay: Cytotoxicity against human K-562 assessed as growth inhibition at 10 uM by NCI protocol relative to control; type: functional; details: read-out: GI; how it was run: as §1
OVCAR-4 = assay: Cytotoxicity against human OVCAR-4 assessed as growth inhibition at 10 uM by NCI protocol relative to control; type: functional; details: read-out: GI; how it was run: as §1
MOLT-4 = assay: Cytotoxicity against human MOLT-4 assessed as growth inhibition at 10 uM by NCI protocol relative to control; type: functional; details: read-out: GI; how it was run: as §1
MDA-MB-231 = assay: Cytotoxicity against human MDA-MB-231 assessed as growth inhibition at 10 uM by NCI protocol relative to control; type: functional; details: read-out: GI; how it was run: as §1
MDA-MB-435 = assay: Cytotoxicity against human MDA-MB-435 assessed as growth inhibition at 10 uM by NCI protocol relative to control; type: functional, cell-based; how it was run: as §1
NCI-H226 = assay: Cytotoxicity against human NCI-H226 assessed as growth inhibition at 10 uM by NCI protocol relative to control; type: functional; details: read-out: GI; how it was run: as §1
SK-MEL-5 = assay: Cytotoxicity against human SK-MEL-5 assessed as growth inhibition at 10 uM by NCI protocol relative to control; type: functional; details: read-out: GI; how it was run: as §1
MCF7 = assay: Cytotoxicity against human MCF7 assessed as growth inhibition at 10 uM by NCI protocol relative to control; type: functional; details: read-out: GI; how it was run: as §1
OVCAR-3 = assay: Cytotoxicity against human OVCAR-3 assessed as growth inhibition at 10 uM by NCI protocol relative to control; type: functional; details: read-out: GI; how it was run: as §1
IGROV-1 = assay: Cytotoxicity against human IGROVI assessed as growth inhibition at 10 uM by NCI protocol relative to control; type: functional; details: read-out: GI; how it was run: as §1
CAKI-1 = assay: Cytotoxicity against human Caki1 assessed as growth inhibition at 10 uM by NCI protocol relative to control; type: functional; details: read-out: GI; how it was run: as §1
ACHN = assay: Cytotoxicity against human ACHN assessed as growth inhibition at 10 uM by NCI protocol relative to control; type: functional; details: read-out: GI; how it was run: as §1
SF-268 = assay: Cytotoxicity against human SF-268 assessed as growth inhibition at 10 uM by NCI protocol relative to control; type: functional; details: read-out: GI; how it was run: as §1
NCI-H322M = assay: Cytotoxicity against human NCI-H322M assessed as growth inhibition at 10 uM by NCI protocol relative to control; type: functional; details: read-out: GI; how it was run: as §1
A549 = assay: Cytotoxicity against human A549 assessed as growth inhibition at 10 uM by NCI protocol relative to control; type: functional; details: read-out: GI; how it was run: as §1
UACC-257 = assay: Cytotoxicity against human UACC-257 assessed as growth inhibition at 10 uM by NCI protocol relative to control; type: functional; details: read-out: GI; how it was run: as §2
T47D [2] = assay: Cytotoxicity against human T47D cells assessed as reduction in cell viability after 3 hrs by MTT assay
RPMI-8226 = assay: Cytotoxicity against human RPMI-8226 assessed as growth inhibition at 10 uM by NCI protocol relative to control; type: functional; how it was run: as §1
OVCAR-8 = assay: Cytotoxicity against human OVCAR-8 assessed as growth inhibition at 10 uM by NCI protocol relative to control; type: functional; details: read-out: GI; how it was run: as §1
HL-60 = assay: Cytotoxicity against human HL60 assessed as growth inhibition at 10 uM by NCI protocol relative to control; type: functional; details: read-out: GI; how it was run: as §1
MDA-MB-468 = assay: Cytotoxicity against human MDA-MB-468 assessed as growth inhibition at 10 uM by NCI protocol relative to control; type: functional; details: read-out: GI; how it was run: as §1
NCI-H460 = assay: Cytotoxicity against human NCI-H460 assessed as growth inhibition at 10 uM by NCI protocol relative to control; type: functional; details: read-out: GI; how it was run: as §1

COc1ccc(-c2csc(NC(=O)CN3CCN(c4cc(=O)n(-c5ccccc5)c5ccccc45)CC3)n2)cc1
growth inhibition (GI) (OVCAR-5): inactive | inhibition of growth at 10 µM (EKVX): 35.2% | inhibition of growth at 10 µM (T47D [1]): 60% | inhibition of growth at 10 µM (UO-31): 27.9% | inhibition of growth at 10 µM (PC-3): 27.5% | inhibition of growth at 10 µM (NCI-H23): 35.7% | inhibition of growth at 10 µM (SR): 11.2% | inhibition of growth at 10 µM (CCRF-CEM): 24.9% | inhibition of growth at 10 µM (HOP-62): 12.4% | inhibition of growth at 10 µM (A498): 13% | inhibition of growth at 10 µM (NCI-H522): 30.4% | inhibition of growth at 10 µM (M14): 16.1% | inhibition of growth at 10 µM (SF-295): 22.9% | inhibition of growth at 10 µM (LOX IMVI): 15% | inhibition of growth at 10 µM (HCT-15): 18% | inhibition of growth at 10 µM (HCT-116): 28.9% | inhibition of growth at 10 µM (BT-549): 19.9% | inhibition of growth at 10 µM (UACC-62): 31.1% | inhibition of growth at 10 µM (SNB-19): 24.2% | inhibition of growth at 10 µM (SN12C): 16% | inhibition of growth at 10 µM (K562): 56.4% | inhibition of growth at 10 µM (OVCAR-4): 70.4% | inhibition of growth at 10 µM (MOLT-4): 53.1% | inhibition of growth at 10 µM (MDA-MB-231): 22.4% | growth inhibition (GI) (MDA-MB-435): inactive | inhibition of growth at 10 µM (NCI-H226): 18.7% | inhibition of growth at 10 µM (SK-MEL-5): 53% | inhibition of growth at 10 µM (MCF7): 26% | inhibition of growth at 10 µM (OVCAR-3): 17.1% | inhibition of growth at 10 µM (IGROV-1): 21.5% | inhibition of growth at 10 µM (CAKI-1): 16.1% | inhibition of growth at 10 µM (ACHN): 19% | inhibition of growth at 10 µM (SF-268): 12.4% | inhibition of growth at 10 µM (NCI-H322M): 12.6% | inhibition of growth at 10 µM (A549): 19.7% | inhibition of growth at 10 µM (UACC-257): 27.8% | IC50 (T47D [2]): 8.11 µM | growth inhibition (GI) (RPMI-8226): inactive | inhibition of growth at 10 µM (OVCAR-8): 15.5% | inhibition of growth at 10 µM (HL-60): 30.2% | inhibition of growth at 10 µM (MDA-MB-468): 55.3% | inhibition of growth at 10 µM (NCI-H460): 15.9%
